Results pooled from the literature.
Protocols differ between the studies behind these lines.
Target: Epithelial discoidin domain-containing receptor 1 (DDR1, Homo sapiens, UniProt Q08345)

Structure (SMILES) | test | conditions | remaining binding
FC(F)(F)Oc1cccc(-c2cnc3ccc(-c4ccncc4)nn23)c1 | cell-free assay, competition with immobilised ligand | 5 µM | 48%
Cc1cnn2ncc(-c3ccnc(N(C)C)n3)c2c1 | binding | 1 µM | 100%
CC(C)(O)c1cncc(-c2nc3ccc(F)cc3n2C2CC2)c1 | cell-free assay, competition with immobilised ligand | 1 µM | 100%
COc1ccnn2ncc(-c3ccnc(N(C)C)n3)c12 | binding | 1 µM | 100%
COc1cnc(Nc2cccc(S(N)(=O)=O)c2)nc1N1CCN(c2ccccc2)C(=O)C1 | binding, competition with immobilised ligand | 1 µM | 100%
CS(=O)(=O)c1cc(C2(NC(=O)c3cncc4c3cnn4-c3ccc(F)cc3)CC2)ccn1 | cell-free assay, competition with immobilised ligand | 1 µM | 100%
Cc1cnc(Nc2ccc(C(=O)N3CCC(N4CCCC4)CC3)cc2)nc1-c1cc2ccccc2s1 | binding, competition with immobilised ligand | 1 µM | 0.1%
CC(=O)Nc1c(C(C)=O)c(=O)n(C)c2nc(-c3ccc(Cl)cc3Cl)c(-c3ccc(Cl)cc3)cc12 | cell-free assay, competition with immobilised ligand | 1 µM | 100%
CN(C)c1nccc(-c2cnn3ncccc23)n1 | binding | 1 µM | 100%
C[C@@H](c1ccc(-n2cnc3c(N)ncnc32)cc1)N1CCc2nn(C)c(Cc3ccccc3)c2C1=O | binding, competition with immobilised ligand | 0.1 µM | 8.9%
CN(CCCC(F)(F)F)c1nccc(-c2cnn3ncccc23)n1 | binding | 1 µM | 100%
Cc1cc(NC(=O)c2cccc(S(F)(F)(F)(F)F)c2)cc(-n2ccn3nc(-c4cccnc4)cc23)c1 | cell-free assay, competition with immobilised ligand | 1 µM | 0%
O=C(c1ccc(Nc2nccc(-c3cc4ccccc4s3)n2)cc1)N1CCC(N2CCCC2)CC1 | binding, competition with immobilised ligand | 1 µM | 2.1%
O=C(NCC1CCOCC1)c1n[nH]cc1NC(=O)c1c(F)cccc1F | binding, competition with immobilised ligand | 1 µM | 100%
CNC(=O)[C@@H]1CC[C@@H](n2c(-c3ccc4cnccc4c3)nc3ccc(C(=O)NCc4cccc(C(N)=O)c4)cc32)C1 | binding, competition with immobilised ligand | 1 µM | 100%
CN(C)c1ncc(F)c(-c2cnn3ncccc23)n1 | binding | 1 µM | 89%
CNC(=O)c1ccc(Nc2ncc(C(F)(F)F)c(NCc3nccnc3N(C)S(C)(=O)=O)n2)cc1 | cell-free assay, competition with immobilised ligand | 0.1 µM | 100%
O=C(c1ccc(Nc2ncc(Cl)c(-c3cc4ccccc4s3)n2)cc1)N1CCC(N2CCCC2)CC1 | binding, competition with immobilised ligand | 1 µM | 0.4%
FC(F)(F)c1ccc2c(c1)nc(-c1cccnc1)n2C1CC1 | cell-free assay, competition with immobilised ligand | 1 µM | 100%
N[C@@H]1CCN(c2nccc(-c3cnn4ncccc34)n2)C1 | binding | 1 µM | 100%
